Results published in the M2OR odorant receptor database.
Changes are numbered by the printed parent chain.

Tests used:
Conditions in all cases: stereoisomer not certain
OR10A2 (Homo sapiens) = molecular target: T1, OR10A2 (Homo sapiens) (UniProt Q9H208)
T1 sequence (whole entry): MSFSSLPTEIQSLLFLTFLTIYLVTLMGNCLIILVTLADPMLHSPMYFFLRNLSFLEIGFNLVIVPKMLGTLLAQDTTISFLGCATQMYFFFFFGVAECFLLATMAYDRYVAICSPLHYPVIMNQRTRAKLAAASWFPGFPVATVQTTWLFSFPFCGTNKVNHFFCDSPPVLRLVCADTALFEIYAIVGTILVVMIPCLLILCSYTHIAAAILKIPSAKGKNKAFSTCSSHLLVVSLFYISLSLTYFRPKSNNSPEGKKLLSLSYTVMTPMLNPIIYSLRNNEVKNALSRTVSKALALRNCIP
Outline: (§1)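 Whether a receptor–molecule pair is responsive (active) rests on the original authors' judgment that its measured signal was statistically different from baseline. Pairs without that judgment are non-responsive (inactive). Sources used varied assay methods, commonly transient luciferase assays in mammalian cell lines.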

OR10A3 (Homo sapiens) = molecular target: T2, OR10A3 (Homo sapiens) (UniProt P58181)
T2 sequence (whole entry): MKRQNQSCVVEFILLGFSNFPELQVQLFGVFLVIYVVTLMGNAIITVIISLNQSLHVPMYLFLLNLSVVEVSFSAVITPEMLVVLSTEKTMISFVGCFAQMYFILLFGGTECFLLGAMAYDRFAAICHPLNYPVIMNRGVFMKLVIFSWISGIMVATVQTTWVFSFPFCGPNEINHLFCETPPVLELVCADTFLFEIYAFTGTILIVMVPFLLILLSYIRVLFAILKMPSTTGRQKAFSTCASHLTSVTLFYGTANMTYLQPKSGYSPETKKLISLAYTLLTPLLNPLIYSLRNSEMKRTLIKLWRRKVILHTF
Outline: as §1

OR10A4 (Homo sapiens) = molecular target: T3, OR10A4 (Homo sapiens) (UniProt Q9H209)
T3 sequence (whole entry): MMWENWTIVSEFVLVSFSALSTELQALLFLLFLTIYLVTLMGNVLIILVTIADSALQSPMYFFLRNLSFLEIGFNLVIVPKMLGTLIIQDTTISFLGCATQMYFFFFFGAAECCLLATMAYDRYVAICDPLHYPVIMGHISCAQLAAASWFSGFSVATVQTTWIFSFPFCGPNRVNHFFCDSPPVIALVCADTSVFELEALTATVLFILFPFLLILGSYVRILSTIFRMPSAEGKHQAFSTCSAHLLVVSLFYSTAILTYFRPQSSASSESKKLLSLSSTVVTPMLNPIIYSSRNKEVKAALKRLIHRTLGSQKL
Outline: as §1

OR10A5 (Homo sapiens) = molecular target: T4, OR10A5 (Homo sapiens) (UniProt Q9H207)
T4 sequence (whole entry): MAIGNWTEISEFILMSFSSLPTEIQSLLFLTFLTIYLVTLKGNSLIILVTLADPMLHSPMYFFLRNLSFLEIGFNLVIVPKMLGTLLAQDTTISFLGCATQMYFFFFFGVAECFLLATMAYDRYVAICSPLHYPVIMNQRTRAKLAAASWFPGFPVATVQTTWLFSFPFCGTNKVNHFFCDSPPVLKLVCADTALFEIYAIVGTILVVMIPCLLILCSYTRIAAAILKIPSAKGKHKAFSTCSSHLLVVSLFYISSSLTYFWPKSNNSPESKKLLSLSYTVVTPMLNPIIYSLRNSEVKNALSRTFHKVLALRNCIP
Outline: as §1

OR10A6 (Homo sapiens) = molecular target: T5, OR10A6 (Homo sapiens) (UniProt Q8NH74)
T5 sequence (whole entry): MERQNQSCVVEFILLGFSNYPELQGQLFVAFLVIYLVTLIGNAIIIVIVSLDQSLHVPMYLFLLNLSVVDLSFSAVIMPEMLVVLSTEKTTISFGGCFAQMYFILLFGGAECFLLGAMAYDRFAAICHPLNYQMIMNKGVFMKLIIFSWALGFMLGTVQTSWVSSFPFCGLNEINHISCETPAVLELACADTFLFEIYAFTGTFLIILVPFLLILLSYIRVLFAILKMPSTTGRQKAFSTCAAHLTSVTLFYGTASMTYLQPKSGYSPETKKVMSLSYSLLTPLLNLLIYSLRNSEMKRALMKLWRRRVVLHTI
Outline: as §1

OR10A7 (Homo sapiens) = molecular target: T6, OR10A7 (Homo sapiens) (UniProt Q8NGE5)
T6 sequence (whole entry): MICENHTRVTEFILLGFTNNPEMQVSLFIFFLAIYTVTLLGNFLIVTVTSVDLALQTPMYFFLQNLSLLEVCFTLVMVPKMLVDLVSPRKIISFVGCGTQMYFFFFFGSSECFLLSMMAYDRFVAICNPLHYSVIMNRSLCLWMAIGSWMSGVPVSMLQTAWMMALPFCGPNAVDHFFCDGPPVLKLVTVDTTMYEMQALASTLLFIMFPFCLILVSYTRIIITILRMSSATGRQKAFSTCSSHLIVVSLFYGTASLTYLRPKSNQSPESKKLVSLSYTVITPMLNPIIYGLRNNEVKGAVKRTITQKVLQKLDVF
Outline: as §1

OR10AD1 (Homo sapiens) = molecular target: T7, OR10AD1 (Homo sapiens) (UniProt Q8NGE0)
T7 sequence (whole entry): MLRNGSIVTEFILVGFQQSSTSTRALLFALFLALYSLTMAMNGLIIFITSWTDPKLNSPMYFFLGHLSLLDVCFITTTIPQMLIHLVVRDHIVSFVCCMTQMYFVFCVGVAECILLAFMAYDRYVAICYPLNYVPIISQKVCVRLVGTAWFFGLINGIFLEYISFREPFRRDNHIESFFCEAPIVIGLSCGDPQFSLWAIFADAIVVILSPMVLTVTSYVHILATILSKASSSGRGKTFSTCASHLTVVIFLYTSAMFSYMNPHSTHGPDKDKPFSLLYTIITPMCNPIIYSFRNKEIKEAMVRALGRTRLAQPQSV
Outline: as §1

OR10AG1 (Homo sapiens) = molecular target: T8, OR10AG1 (Homo sapiens) (UniProt Q8NH19)
T8 sequence (whole entry): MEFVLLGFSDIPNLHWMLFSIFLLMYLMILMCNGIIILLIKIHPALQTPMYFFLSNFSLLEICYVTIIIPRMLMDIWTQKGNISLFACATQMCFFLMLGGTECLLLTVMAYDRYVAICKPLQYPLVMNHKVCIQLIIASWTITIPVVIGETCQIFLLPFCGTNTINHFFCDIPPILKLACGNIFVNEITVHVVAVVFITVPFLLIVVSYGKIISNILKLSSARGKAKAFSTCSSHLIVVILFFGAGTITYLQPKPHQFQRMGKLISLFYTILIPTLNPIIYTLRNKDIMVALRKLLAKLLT
Outline: as §1

OR10C1 (Homo sapiens) = molecular target: T9, OR10C1 (Homo sapiens) (UniProt Q96KK4)
T9 sequence (whole entry): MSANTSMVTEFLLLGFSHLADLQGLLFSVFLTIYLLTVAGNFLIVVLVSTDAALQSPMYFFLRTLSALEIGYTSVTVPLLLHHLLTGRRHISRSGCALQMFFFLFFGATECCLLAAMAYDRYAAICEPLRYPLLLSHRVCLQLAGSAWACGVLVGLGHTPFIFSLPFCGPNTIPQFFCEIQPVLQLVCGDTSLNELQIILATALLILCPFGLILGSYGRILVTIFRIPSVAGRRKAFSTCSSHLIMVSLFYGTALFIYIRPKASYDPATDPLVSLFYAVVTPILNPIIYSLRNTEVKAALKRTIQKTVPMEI
Outline: as §1

OR10D3 (Homo sapiens) = molecular target: T10, OR10D3 (Homo sapiens) (UniProt Q8NH80)
T10 sequence (whole entry): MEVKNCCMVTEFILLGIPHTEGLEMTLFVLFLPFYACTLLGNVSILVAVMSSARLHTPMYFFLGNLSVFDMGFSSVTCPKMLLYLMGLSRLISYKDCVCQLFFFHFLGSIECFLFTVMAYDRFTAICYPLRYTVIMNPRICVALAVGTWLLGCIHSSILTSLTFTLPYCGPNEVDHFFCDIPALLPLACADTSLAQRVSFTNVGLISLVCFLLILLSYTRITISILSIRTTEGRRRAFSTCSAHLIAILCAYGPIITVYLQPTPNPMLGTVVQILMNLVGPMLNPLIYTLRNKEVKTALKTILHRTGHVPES
Outline: as §1

O5AP2 A105T = test system: T11, O5AP2 A105T
T11 sequence (whole entry): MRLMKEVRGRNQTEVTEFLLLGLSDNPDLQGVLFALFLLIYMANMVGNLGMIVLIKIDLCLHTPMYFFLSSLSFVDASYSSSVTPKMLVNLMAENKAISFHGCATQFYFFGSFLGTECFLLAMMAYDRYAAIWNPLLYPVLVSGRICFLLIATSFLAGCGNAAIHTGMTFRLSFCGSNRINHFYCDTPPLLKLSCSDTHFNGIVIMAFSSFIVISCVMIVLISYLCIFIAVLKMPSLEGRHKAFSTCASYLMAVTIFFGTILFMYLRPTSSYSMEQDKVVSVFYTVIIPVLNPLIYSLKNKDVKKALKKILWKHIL
Outline: as §1

O5AU1 = test system: T12, O5AU1
T12 sequence (whole entry): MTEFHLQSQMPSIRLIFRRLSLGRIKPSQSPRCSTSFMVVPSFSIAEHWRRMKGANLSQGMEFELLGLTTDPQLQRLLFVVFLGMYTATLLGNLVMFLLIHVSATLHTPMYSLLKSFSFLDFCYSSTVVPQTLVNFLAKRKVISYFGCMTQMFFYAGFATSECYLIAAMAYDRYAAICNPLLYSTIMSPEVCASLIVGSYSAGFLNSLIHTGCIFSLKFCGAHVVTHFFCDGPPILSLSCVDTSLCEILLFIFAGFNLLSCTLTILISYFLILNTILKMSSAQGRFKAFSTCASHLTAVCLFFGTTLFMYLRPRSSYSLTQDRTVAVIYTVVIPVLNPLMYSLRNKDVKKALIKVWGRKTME
Outline: as §1

O5H14 = test system: T13, O5H14
T13 sequence (whole entry): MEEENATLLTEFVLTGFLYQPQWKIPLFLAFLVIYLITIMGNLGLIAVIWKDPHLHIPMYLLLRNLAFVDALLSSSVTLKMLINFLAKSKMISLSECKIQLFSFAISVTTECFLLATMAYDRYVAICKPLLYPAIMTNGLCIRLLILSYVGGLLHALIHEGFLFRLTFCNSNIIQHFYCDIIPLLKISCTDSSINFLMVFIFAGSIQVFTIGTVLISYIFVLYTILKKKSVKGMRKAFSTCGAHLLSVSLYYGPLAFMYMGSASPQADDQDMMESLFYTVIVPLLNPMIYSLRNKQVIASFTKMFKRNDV
Outline: as §1

O5H15 V108I S148T T167S = test system: T14, O5H15 V108I S148T T167S
T14 sequence (whole entry): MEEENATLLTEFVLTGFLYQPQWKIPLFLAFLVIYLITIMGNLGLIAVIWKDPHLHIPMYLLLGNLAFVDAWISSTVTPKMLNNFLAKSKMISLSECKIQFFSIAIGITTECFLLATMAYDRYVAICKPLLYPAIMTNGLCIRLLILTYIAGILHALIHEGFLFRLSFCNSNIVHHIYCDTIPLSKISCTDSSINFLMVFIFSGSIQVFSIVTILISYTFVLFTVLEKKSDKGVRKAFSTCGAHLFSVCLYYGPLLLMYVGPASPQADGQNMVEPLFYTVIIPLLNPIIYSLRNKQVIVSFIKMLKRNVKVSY
Outline: as §1

O6C65 T222A = test system: T15, O6C65 T222A
T15 sequence (whole entry): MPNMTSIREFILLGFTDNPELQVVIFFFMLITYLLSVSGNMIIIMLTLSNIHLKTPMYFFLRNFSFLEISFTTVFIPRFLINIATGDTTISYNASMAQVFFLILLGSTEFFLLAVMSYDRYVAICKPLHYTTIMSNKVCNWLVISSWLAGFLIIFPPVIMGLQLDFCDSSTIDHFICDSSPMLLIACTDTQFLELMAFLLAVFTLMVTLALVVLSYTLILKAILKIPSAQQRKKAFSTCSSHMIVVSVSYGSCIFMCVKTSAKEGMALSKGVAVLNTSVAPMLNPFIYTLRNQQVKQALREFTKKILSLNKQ
Outline: as §1

O6C70 L181P = test system: T16, O6C70 L181P
T16 sequence (whole entry): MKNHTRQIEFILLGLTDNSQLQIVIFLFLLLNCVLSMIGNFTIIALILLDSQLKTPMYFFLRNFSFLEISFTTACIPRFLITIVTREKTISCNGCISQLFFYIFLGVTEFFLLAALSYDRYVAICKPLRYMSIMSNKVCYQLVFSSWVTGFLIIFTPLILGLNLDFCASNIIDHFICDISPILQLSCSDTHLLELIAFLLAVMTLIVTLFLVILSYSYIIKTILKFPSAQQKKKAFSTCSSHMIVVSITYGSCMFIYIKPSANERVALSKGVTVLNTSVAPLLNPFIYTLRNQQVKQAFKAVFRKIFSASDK
Outline: as §1

O7E24 S193F P242S = test system: T17, O7E24 S193F P242S
T17 sequence (whole entry): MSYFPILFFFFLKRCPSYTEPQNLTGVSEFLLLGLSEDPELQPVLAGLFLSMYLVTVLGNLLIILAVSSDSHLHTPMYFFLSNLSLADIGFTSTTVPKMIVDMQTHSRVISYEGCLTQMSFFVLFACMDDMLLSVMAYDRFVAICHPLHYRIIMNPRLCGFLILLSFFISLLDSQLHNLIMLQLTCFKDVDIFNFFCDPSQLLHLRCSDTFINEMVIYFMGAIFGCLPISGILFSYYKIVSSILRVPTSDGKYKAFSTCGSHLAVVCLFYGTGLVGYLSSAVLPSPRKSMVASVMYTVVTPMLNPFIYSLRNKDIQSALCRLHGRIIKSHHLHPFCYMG
Outline: as §1

O7E24 = test system: T18, O7E24
T18 sequence (whole entry): T17 sequence (whole entry) with F193S
Outline: as §1

Measured: odorant receptor agonist call;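 further: active if original authors judged signal statistically different from baseline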

CCC(S)C(C)CO (stereo not drawn)
inactive: OR10A2 (Homo sapiens) | OR10A3 (Homo sapiens) | OR10A4 (Homo sapiens) | OR10A5 (Homo sapiens) | OR10A6 (Homo sapiens) | OR10A7 (Homo sapiens) | OR10AD1 (Homo sapiens) | OR10AG1 (Homo sapiens) | OR10C1 (Homo sapiens) | OR10D3 (Homo sapiens)

CCCC(S)CCOC(C)=O (stereo not drawn)
inactive: O5AP2 A105T | O5AU1 | O5H14 | O5H15 V108I S148T T167S | O6C65 T222A | O6C70 L181P | O7E24 S193F P242S | O7E24 | OR10A2 (Homo sapiens) | OR10A3 (Homo sapiens) | OR10A4 (Homo sapiens) | OR10A5 (Homo sapiens) | OR10A6 (Homo sapiens) | OR10A7 (Homo sapiens) | OR10AD1 (Homo sapiens) | OR10AG1 (Homo sapiens) | OR10C1 (Homo sapiens) | OR10D3 (Homo sapiens)
